Assay results published in BindingDB's records for doi:10.1021/jm000929u (Universidad Complutense, 2001).

Target: T1, 5-hydroxytryptamine receptor 1A (Rattus norvegicus, UniProt P19327)
T1 sequence (P19327 whole entry): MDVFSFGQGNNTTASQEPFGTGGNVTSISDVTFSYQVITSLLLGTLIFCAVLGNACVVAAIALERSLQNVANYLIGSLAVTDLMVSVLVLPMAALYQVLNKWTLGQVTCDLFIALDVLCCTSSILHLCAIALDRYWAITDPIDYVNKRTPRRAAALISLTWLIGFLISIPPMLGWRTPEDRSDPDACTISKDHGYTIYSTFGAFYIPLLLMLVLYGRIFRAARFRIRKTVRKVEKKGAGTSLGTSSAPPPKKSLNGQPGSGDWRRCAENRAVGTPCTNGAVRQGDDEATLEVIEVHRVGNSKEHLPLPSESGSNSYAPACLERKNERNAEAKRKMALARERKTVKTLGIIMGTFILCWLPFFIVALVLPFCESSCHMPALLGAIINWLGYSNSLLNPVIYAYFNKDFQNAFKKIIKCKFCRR
Assay: In vitro binding affinity towards 5-hydroxytryptamine 1A receptor was determined using radioligand [3H]-8-OH-DPAT
Method in brief: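 Rat (male Sprague-Dawley) cerebral cortex membranes, about 1 mg protein, incubated 15 min at 37 °C with 0.6 nM [3H]8-OH-DPAT plus competitor in 50 mM Tris-HCl with 10 nM clonidine and 30 nM prazosin, pH 7.4. Nonspecific binding with 10 µM 5-HT. Triplicates; GF/B filtration, scintillation counting; IC50 curve fit, Ki by Cheng-Prusoff; 2-4 experiments.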

Structure (SMILES)	Ki [nM]
Nc1cccc(N2CCN(CCCn3c(O)c4n(c3=O)CCC4)CC2)c1	> 1000
CCCNC(=O)c1ccccc1N1CCN(CCCn2c(O)c3n(c2=O)CCC3)CC1	> 1000
O=c1n(CCCN2CCN(c3cccc(Br)c3)CC2)c(O)c2n1CCC2	33
CC(C)C(=O)Nc1cccc(N2CCN(CCCn3c(O)c4n(c3=O)CCCC4)CC2)c1	> 1000
N#Cc1ccccc1N1CCN(CCCn2c(O)c3n(c2=O)CCCC3)CC1	33
